# Active and inactive are the calls of the source. The rule behind the calls is not given here.
# How the values were obtained:
# [1] = biological target: T1, Adenosine receptor A2b (Homo sapiens) (UniProt P29275); assay: Agonist activity at human A2B expressed in CHO cells assessed as stimulation of cAMP production at 1 uM by alphascreen assay relative to NECA; type: functional, cell-based
# T1 sequence (whole entry): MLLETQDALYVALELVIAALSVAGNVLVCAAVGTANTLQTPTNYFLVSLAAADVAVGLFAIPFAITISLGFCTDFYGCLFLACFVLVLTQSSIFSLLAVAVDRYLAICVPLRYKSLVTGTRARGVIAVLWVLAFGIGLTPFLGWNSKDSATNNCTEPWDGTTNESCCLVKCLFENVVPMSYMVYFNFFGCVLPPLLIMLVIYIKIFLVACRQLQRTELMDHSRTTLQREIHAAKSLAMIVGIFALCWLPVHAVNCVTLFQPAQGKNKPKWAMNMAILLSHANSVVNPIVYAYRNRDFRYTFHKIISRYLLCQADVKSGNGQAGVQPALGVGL
# How it was run: (§1)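 Compounds tested alone at final 1 nM to 1 µM. cAMP measured by AlphaScreen. Efficacy taken at 1 µM relative to NECA 1 µM (=100%). Four independent experiments in triplicate.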
# Adenosine receptor A1 [2] = biological target: T2, Adenosine receptor A1 (Homo sapiens, UniProt P30542); assay: Displacement of [3H]DPCPX from human A1AR expressed in CHO cell membranes measured after 90 mins by scintillation counting method
# T2 sequence (P30542 whole entry): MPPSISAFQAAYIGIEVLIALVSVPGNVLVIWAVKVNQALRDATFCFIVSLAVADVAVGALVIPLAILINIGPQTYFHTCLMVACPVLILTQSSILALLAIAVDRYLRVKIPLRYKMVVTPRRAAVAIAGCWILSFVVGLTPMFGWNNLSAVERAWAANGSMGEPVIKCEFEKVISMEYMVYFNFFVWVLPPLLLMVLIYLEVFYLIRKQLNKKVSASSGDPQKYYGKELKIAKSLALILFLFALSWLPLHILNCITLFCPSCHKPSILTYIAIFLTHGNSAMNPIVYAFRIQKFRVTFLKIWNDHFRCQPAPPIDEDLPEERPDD
# How it was run: (§2)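 Nonspecific binding with 1 µM DPCPX. GF/B filtration and scintillation counting. Ki by Cheng–Prusoff. Inhibition % at 1 µM. Four experiments in triplicate.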
# CHO = assay: Effect on cAMP level in wild-type CHO cells at 0.001 to 1 uM by alphascreen assay; type: functional, cell-based; conditions: Cricetulus griseus
# How it was run: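 Compounds at 1 nM to 1 µM final concentrations. cAMP quantified with AlphaScreen kit. Four independent experiments, each in triplicate.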
# Adenosine receptor A2a [3] = biological target: T3, Adenosine receptor A2a (Homo sapiens, UniProt P29274); assay: Displacement of [3H]ZM241385 from human A2AR expressed in CHO cell membranes at 1 uM measured after 60 mins by scintillation counting method relative to control
# How it was run: (§3)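 Nonspecific binding defined with 1 µM ZM241385. Filtered on GF/B, scintillation counted. Ki by Cheng–Prusoff. Percent inhibition at 1 µM. Four experiments in triplicate.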
# Adenosine receptor A2b = biological target: T4, Adenosine receptor A2b (Homo sapiens, UniProt P29275); assay: Agonist activity at human A2B expressed in CHO cells assessed as stimulation of cAMP production by alphascreen assay; type: functional, cell-based; how it was run: as §1
# T4 sequence (P29275 whole entry): T1 sequence (whole entry)
# [4] = biological target: T5, Adenosine receptor A1 (Homo sapiens) (UniProt P30542); assay: Inverse agonist activity at human A1AR expressed in CHO cells assessed as increase in forskolin-stimulated cAMP production by alphascreen assay relative to DPCPX; type: functional, cell-based
# T5 sequence (whole entry): T2 sequence (P30542 whole entry)
# How it was run: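 Compounds at 1 nM to 1 µM. cAMP rise measured by AlphaScreen. EC50 from sigmoid fit. […] Four independent experiments in triplicate.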
# [5] = biological target: T6, Adenosine receptor A3 (Homo sapiens) (UniProt P0DMS8); assay: Displacement of [125I]ABMECA from human A3R expressed in CHO cell membranes at 1 uM measured after 120 mins by scintillation counting method relative to control
# T6 sequence (whole entry): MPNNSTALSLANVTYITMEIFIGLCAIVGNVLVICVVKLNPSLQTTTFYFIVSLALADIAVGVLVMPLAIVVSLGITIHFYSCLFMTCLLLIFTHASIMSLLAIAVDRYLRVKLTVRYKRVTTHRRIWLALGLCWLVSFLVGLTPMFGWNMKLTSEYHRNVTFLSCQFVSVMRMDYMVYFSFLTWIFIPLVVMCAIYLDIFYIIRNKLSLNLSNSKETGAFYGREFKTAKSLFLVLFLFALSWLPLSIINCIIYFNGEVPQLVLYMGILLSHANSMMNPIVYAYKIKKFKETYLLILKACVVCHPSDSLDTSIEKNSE
# How it was run: (§4)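 Nonspecific binding with 1 µM AB-MECA. GF/B filtration and counting. Ki via Cheng–Prusoff. Percent inhibition at 1 µM. Four experiments in triplicate.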
# Adenosine receptor A1 [6] = biological target: T2, Adenosine receptor A1; assay: Inverse agonist activity at human A1AR expressed in CHO cells assessed as increase in forskolin-stimulated cAMP production by alphascreen assay; type: functional, cell-based
# How it was run: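 Compounds at 1 nM to 1 µM. cAMP rise measured by AlphaScreen. EC50 from sigmoid fit. Four independent experiments in triplicate.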
# Adenosine receptor A2a [7] = biological target: T3, Adenosine receptor A2a; assay: Displacement of [3H]ZM241385 from human A2AR expressed in CHO cell membranes measured after 60 mins by scintillation counting method; how it was run: as §3
# Adenosine receptor A3 = biological target: T7, Adenosine receptor A3 (Homo sapiens, UniProt P0DMS8); assay: Displacement of [125I]ABMECA from human A3R expressed in CHO cell membranes measured after 120 mins by scintillation counting method; how it was run: as §4
# T7 sequence (P0DMS8 whole entry): T6 sequence (whole entry)
# [8] = biological target: T1, Adenosine receptor A2b (Homo sapiens); assay: Antagonist activity at human A2BR expressed in CHO cells assessed as inhibition of NECA-stimulated cAMP production at 1 uM by alphascreen assay relative to control; type: functional, cell-based
# How it was run: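 Compounds added at 1 nM to 1 µM final, with percent inhibition read at 1 µM. AlphaScreen cAMP read-out. IC50 by sigmoid non-linear regression. Four independent experiments in triplicate.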
# [9] = biological target: T5, Adenosine receptor A1 (Homo sapiens); assay: Displacement of [3H]DPCPX from human A1AR expressed in CHO cell membranes at 1 uM measured after 90 mins by scintillation counting method relative to control; how it was run: as §2
# Adenosine receptor A2a [10] = biological target: T3, Adenosine receptor A2a; assay: Antagonist activity at human A2AR expressed in CHO cells assessed as inhibition of CGS21680-stimulated cAMP production by alphascreen assay; type: functional, cell-based
# T3 sequence (P29274 whole entry): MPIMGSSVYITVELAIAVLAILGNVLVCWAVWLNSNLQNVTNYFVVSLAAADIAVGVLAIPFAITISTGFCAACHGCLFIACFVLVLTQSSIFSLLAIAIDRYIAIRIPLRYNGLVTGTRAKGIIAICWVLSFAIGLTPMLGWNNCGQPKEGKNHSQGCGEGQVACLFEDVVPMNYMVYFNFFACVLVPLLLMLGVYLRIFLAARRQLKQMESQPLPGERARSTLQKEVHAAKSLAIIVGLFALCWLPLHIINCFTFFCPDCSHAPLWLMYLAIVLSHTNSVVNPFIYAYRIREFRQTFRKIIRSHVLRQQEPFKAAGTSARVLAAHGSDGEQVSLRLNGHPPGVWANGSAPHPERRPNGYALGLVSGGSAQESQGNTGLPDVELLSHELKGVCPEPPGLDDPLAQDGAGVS
SMILES,Efficacy [1],Ki (Adenosine receptor A1 [2]),inhibition (Adenosine receptor A2a [3]),EC50 (Adenosine receptor A2b),Emax [4],inhibition [5],EC50 (Adenosine receptor A1 [6]),Ki (Adenosine receptor A2a [7]),Ki (Adenosine receptor A3),inhibition [8],inhibition [9],IC50 (Adenosine receptor A2a [10]),Activity (CHO)
N#Cc1c(N)nc(SCCO)c(C#N)c1-c1cccnc1,18%,35 nM,7%,> 1000 nM,75%,22%,94 nM,,,,,,inactive
N#Cc1c(N)nc(OCCO)c(C#N)c1-c1ccco1,11%,632 nM,25%,> 1000 nM,,3%,,,,,,,inactive
N#Cc1c(N)nc(NCCO)c(C#N)c1-c1ccco1,1%,,18%,> 1000 nM,,17%,,,,6%,20%,,inactive
N#Cc1c(N)nc(SCc2cccnc2)c(C#N)c1-c1ccco1,1%,1.42 nM,,> 1000 nM,47%,,2.73 nM,24 nM,948 nM,,,83 nM,inactive
N#Cc1c(NC2CCCC2)nc(SCCO)c(C#N)c1-c1ccco1,1%,742 nM,8%,> 1000 nM,,,,,780 nM,,,,inactive
N#Cc1c(N)nc(SCCO)c(C#N)c1-c1ccco1,7%,57 nM,27%,> 1000 nM,83%,29%,128 nM,,,33%,,,inactive
COC(=O)c1ccc(CSc2nc(N)c(C#N)c(-c3ccco3)c2C#N)o1,7%,82 nM,1%,> 1000 nM,24%,11%,185 nM,,,,,,inactive
N#Cc1c(N)nc(SCCO)c(C#N)c1-c1ccsc1,8%,60 nM,9%,> 1000 nM,62%,33%,142 nM,,,,,,inactive
N#Cc1c(N)nc(SCC(=O)c2ccccc2)c(C#N)c1-c1ccco1,1%,23 nM,,> 1000 nM,29%,26%,57 nM,224 nM,,,,,inactive
N#Cc1c(N)nc(SCC(N)=O)c(C#N)c1-c1ccco1,17%,175 nM,21%,> 1000 nM,,,,,177 nM,,,,inactive
N#Cc1c(N)nc(NCCO)c(C#N)c1-c1cccnc1,1%,,1%,> 1000 nM,,8%,,,,,1%,,inactive
CCCn1c(=O)c2[nH]c(C3CCCC3)nc2n(CCC)c1=O,1%,,,,,,,,,,,,
COC(=O)c1cccc(CSc2nc(N)c(C#N)c(-c3ccoc3)c2C#N)c1,7%,2.11 nM,,> 1000 nM,51%,1%,4.35 nM,96 nM,,,,,inactive
COC(=O)c1cccc(CSc2nc(N)c(C#N)c(-c3cccnc3)c2C#N)c1,15%,1.18 nM,,> 1000 nM,72%,8%,6.26 nM,636 nM,,,,,inactive
N#Cc1c(N)nc(SCc2ccccn2)c(C#N)c1-c1ccco1,9%,2.71 nM,,> 1000 nM,30%,,3.41 nM,108 nM,134 nM,,,,inactive

# More lines, main results first:
Efficacy [1],Ki (Adenosine receptor A1 [2]),inhibition (Adenosine receptor A2a [3]),EC50 (Adenosine receptor A2b),Emax [4],inhibition [5],EC50 (Adenosine receptor A1 [6]),Ki (Adenosine receptor A2a [7]),Ki (Adenosine receptor A3),inhibition [8],inhibition [9],IC50 (Adenosine receptor A2a [10]),SMILES,Activity (CHO)
10%,86 nM,8%,> 1000 nM,53%,1%,192 nM,,,,,,N#Cc1c(N)nc(SCC(=O)OCc2ccccc2)c(C#N)c1-c1ccco1,inactive
1%,93 nM,,> 1000 nM,,,,887 nM,582 nM,,,,N#CCSc1nc(N)c(C#N)c(-c2ccco2)c1C#N,inactive
7%,1.02 nM,,> 1000 nM,100%,,4.82 nM,93 nM,668 nM,,,,N#Cc1cccc(CSc2nc(N)c(C#N)c(-c3ccco3)c2C#N)c1,inactive
32%,19 nM,19%,852 nM,39%,34%,58 nM,,,38%,,,N#Cc1c(N)nc(SCCO)c(C#N)c1-c1ccoc1,inactive
3%,243 nM,11%,> 1000 nM,,,,,211 nM,,,,CC(=O)Nc1nc(SCCO)c(C#N)c(-c2ccco2)c1C#N,inactive
14%,40 nM,,> 1000 nM,,,,114 nM,678 nM,40%,,,N#Cc1c(N)nc(SCc2ccncc2)c(C#N)c1-c1ccco1,inactive
1%,,1%,> 1000 nM,,8%,,,,,10%,,N#Cc1c(Nc2ccc(I)cc2)nc(SCCO)c(C#N)c1-c1ccco1,inactive
4%,108 nM,17%,> 1000 nM,,25%,,,,,,,COC(=O)CSc1nc(N)c(C#N)c(-c2ccco2)c1C#N,inactive
1%,324 nM,33%,> 1000 nM,,29%,,,,4%,,,N#Cc1c(N)nc(NCCO)c(C#N)c1-c1cccs1,inactive
62%,2.72 nM,,982 nM,56%,15%,3.85 nM,693 nM,,,,,COC(=O)c1cccc(CSc2nc(N)c(C#N)c(-c3cccs3)c2C#N)c1,inactive
69%,52 nM,1%,885 nM,74%,,107 nM,,554 nM,,,,N#Cc1c(N)nc(SCCO)c(C#N)c1-c1cccs1,inactive

# Source: ChEMBL document CHEMBL4406810, “Modifications on the Amino-3,5-dicyanopyridine Core To Obtain Multifaceted Adenosine Receptor Ligands with Antineuropathic Activity” (J Med Chem, 2019)
